# Published values pooled from the literature.
# Lines come from different studies, so protocols differ.
# Target: Phosphorylase b kinase gamma catalytic chain, liver/testis isoform (PHKG2, Homo sapiens, UniProt P15735)
# Residues used in one study (P15735 1-406): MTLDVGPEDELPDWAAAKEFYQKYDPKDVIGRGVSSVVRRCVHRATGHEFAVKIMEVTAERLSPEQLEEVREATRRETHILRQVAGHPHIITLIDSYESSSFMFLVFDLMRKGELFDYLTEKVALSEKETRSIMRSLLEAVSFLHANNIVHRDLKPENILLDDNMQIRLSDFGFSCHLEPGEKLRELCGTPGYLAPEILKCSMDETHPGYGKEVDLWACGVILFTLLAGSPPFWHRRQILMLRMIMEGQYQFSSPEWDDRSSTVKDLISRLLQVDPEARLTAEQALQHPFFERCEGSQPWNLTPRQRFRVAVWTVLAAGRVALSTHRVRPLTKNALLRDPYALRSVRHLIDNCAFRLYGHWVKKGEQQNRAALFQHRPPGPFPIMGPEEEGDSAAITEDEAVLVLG
Compound,read-out,method,tested at,remaining binding
O=C(NCCCN1CCOCC1)c1ccc(Nc2nccc(-c3cc4ccccc4s3)n2)cc1,binding,competition with immobilised ligand,1 µM,33%
FC(F)(F)Oc1cccc(-c2cnc3ccc(-c4ccncc4)nn23)c1,cell-free assay,competition with immobilised ligand,5 µM,22%
Cc1cnn2ncc(-c3ccnc(N(C)C)n3)c2c1,binding,,1 µM,95%
C[C@@H](c1ccc(-n2cnc3c(N)ncnc32)cc1)N1CCc2nn(C)c(Cc3ccccc3)c2C1=O,binding,competition with immobilised ligand,0.1 µM,100%
COc1cnc(Nc2cccc(S(N)(=O)=O)c2)nc1N1CCN(c2ccccc2)C(=O)C1,binding,competition with immobilised ligand,1 µM,100%
O=C(N1CCS(=O)(=O)CC1)N1C[C@H](c2ccc(OC(F)(F)F)cc2)C[C@H](c2nc(C3CC3)no2)C1,cell-free assay,competition with immobilised ligand,1 µM,100%
N[C@H]1CCN(c2nccc(-c3cnn4ncccc34)n2)C1,binding,,1 µM,77%
CN(C)C(=O)Cn1cc(-c2nc([C@@](C)(c3ccc(-c4cnc(N)nc4)cc3)C3CC3)no2)cn1,cell-free assay,competition with immobilised ligand,1 µM,80%
O=C(c1ccc(Nc2nccc(-c3cc4ccccc4s3)n2)cc1)N1CCC(N2CCCC2)CC1,binding,competition with immobilised ligand,1 µM,64%
C[C@@H]1CCN(c2nccc(-c3cnn4ncccc34)n2)C1,binding,,1 µM,72%
CNC(=O)Nc1ccc2c(c1)[C@@]1(CC2)OC(=O)N(CC(=O)N(Cc2ccc(F)cc2)[C@@H](C)C(F)(F)F)C1=O,cell-free assay,competition with immobilised ligand,1 µM,100%
F[C@@H]1CCN(c2nccc(-c3cnn4ncccc34)n2)C1,binding,,1 µM,100%
O=C(Nc1c[nH]nc1C(=O)NC1CCNCC1)c1cc(F)cc(F)c1,binding,competition with immobilised ligand,1 µM,100%
CS(=O)(=O)N1CCCC(NC(=O)[C@H](CCC2CCCCC2)NC(=O)c2ccc(CNC(=O)c3cnc4ccccn34)cc2)C1 (stereo partly drawn),cell-free assay,competition with immobilised ligand,0.1 µM,100%
CNC(=O)[C@@H]1CC[C@@H](n2c(-c3ccc4cnccc4c3)nc3ccc(C(=O)NCc4cccc(C(N)=O)c4)cc32)C1,binding,competition with immobilised ligand,1 µM,99%
CN(C)c1nccc(-c2cnn3ncccc23)n1,binding,,1 µM,86%
Nc1ncc2c(n1)-c1c([nH]c3ccc(C#CC4CC4)cc13)CCCC2,binding,competition with immobilised ligand,1 µM,100%
Cc1cc(-n2nc(Cc3cc(F)cc(C(F)(F)F)c3)nc2C)ccc1C(N)=O,cell-free assay,competition with immobilised ligand,1 µM,100%
O=C(c1ccc(Nc2ncc(Cl)c(-c3ccc(Cl)s3)n2)cc1)N1CCC(N2CCCC2)CC1,binding,competition with immobilised ligand,1 µM,66%
N#CC1(c2ccccn2)CCN(Cc2cc(C(=O)N3CCCC3)c(=O)n3ccccc23)CC1,cell-free assay,competition with immobilised ligand,1 µM,85%
CN(C)c1ncc(F)c(-c2cnn3ncccc23)n1,binding,,1 µM,69%
